Data published in ChEMBL document CHEMBL1122485, “Antibacterially active substituted anilides of carboxylic and sulfonic acids” (1983).
Values after ≈ are worked out from the molar mass of the structure shown.

Legend:
Staphylococcus aureus [1] = assay: Minimum inhibitory concentration against staphylococcus aureus ATCC 6538; format: functional
Procedure, shortened: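 Agar dilution: 1% stocks in 95% ethanol or water, serially diluted into nutrient agar (pH 6.8) to 1000, 100, 10 and 1 ppm. Plates were dried 30 min at 37 °C and spotted with ten drops of 24-h nutrient broth culture. Incubation was 48 h at 37 °C, in duplicate, with hexachlorophene as standard. MIC was the lowest level with no growth of any inoculum on either dish.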

Enterococcus faecalis = assay: Activity at 10 ppm against Streptococcus faecalis; x=Effective; format: functional, organism-based
Procedure, shortened: (§1)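 Gram-positive panel on nutrient agar containing compound at 10, 1.0 and 0.1 ppm, duplicate plates. Six 15-µL drops per species, each holding 10⁷ vegetative cells (10⁶ for L. plantarum). Hexachlorophene and no-compound plates were run alongside. Plates were incubated 5 days at 30 °C and scored for growth. MIC was taken as the lowest level with no colonies on either plate.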

Staphylococcus aureus [2] = assay: Bactericidal activity against Staphylococcus aureus ATCC 6538 at 10 ppm concentration; - = Negative; format: functional, organism-based
Procedure, shortened: (§2)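 S. aureus was inoculated at 10⁷/mL into 10 mL nutrient broth with 10 ppm compound. Those tubes were centrifuged (10000g, 10 min), resuspended in sterile diluent and streaked onto nutrient agar. Colonies after 48 h at 30 °C meant bacteriostatic; none meant bactericidal.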

Staphylococcus aureus [3] = assay: Bacteriostatic activity against Staphylococcus aureus ATCC 6538 at 10 ppm concentration; + =Positive; format: functional, organism-based; procedure, shortened: as §2
[4] = tested on: Lactiplantibacillus plantarum; assay: Activity at 10 ppm against Lactobacillus plantarum; x=Effective; format: functional, organism-based; procedure, shortened: as §1

| Compound | MIC (Staphylococcus aureus [1]) [µg/mL] | also measured |
| --- | --- | --- |
| CCCCc1ccc(S(=O)(=O)Nc2cc(Cl)ccc2O)cc1 | 10 (≈ 29.4 µM) |  |
| O=[N+]([O-])c1ccc(O)c(NS(=O)(=O)c2ccc(Cl)c(Cl)c2)c1 | 10 (≈ 27.5 µM) |  |
| O=[N+]([O-])c1cc(NS(=O)(=O)c2ccc(Cl)c(Cl)c2)ccc1Cl | 1 (≈ 2.62 µM) | Activity (Enterococcus faecalis): Concentration effective; Activity (Staphylococcus aureus [2]): Negative; Activity (Staphylococcus aureus [3]): Negative; Activity [4]: Concentration effective |
| O=C(Cc1ccccc1)Nc1cc(Cl)ccc1O | 100 (≈ 382 µM) |  |
| COC(=O)CCCCCCCC(=O)Nc1ccc(Cl)c([N+](=O)[O-])c1 | 1000 (≈ 2800 µM) |  |
| CCCCCCCCCC(=O)Nc1cc(Cl)cc(Cl)c1 | 10 (≈ 31.6 µM) |  |
| CCCCc1ccc(C(=O)Nc2cc(Cl)ccc2O)cc1 | 1000 (≈ 3290 µM) |  |
| CCCCCCCCC(=O)Nc1cc([N+](=O)[O-])ccc1O | 10 (≈ 34 µM) |  |
| CCCCc1ccc(C(=O)Nc2cc([N+](=O)[O-])ccc2O)cc1 | 1 (≈ 3.18 µM) |  |
| O=S(=O)(Nc1ccc(Cl)c(Cl)c1)c1cc(Cl)ccc1Cl | 1000 (≈ 2690 µM) |  |
| O=C(O)CCCCC(=O)Nc1ccc(Cl)c([N+](=O)[O-])c1 | 100 (≈ 333 µM) |  |
| O=C(Nc1cc(Cl)ccc1O)c1ccc(Cl)c(Cl)c1 | > 1000 |  |
| O=S(=O)(Nc1cc(Cl)ccc1O)c1ccc(Cl)c(Cl)c1 | 10 (≈ 28.4 µM) |  |
| O=C(Nc1cc([N+](=O)[O-])ccc1O)c1ccc(Cl)c(Cl)c1 | 10 (≈ 30.6 µM) |  |
| O=C(O)CCCCCCCCC(=O)Nc1ccc(Cl)c([N+](=O)[O-])c1 | > 1000 |  |
| CC(C)c1ccc(S(=O)(=O)Nc2cc(Cl)ccc2O)cc1 | 10 (≈ 30.7 µM) |  |
| CCC(C)c1ccc(S(=O)(=O)Nc2ccc(Cl)c(Cl)c2)cc1 (stereo not given) | 10 (≈ 27.9 µM) |  |
| CCCc1ccc(S(=O)(=O)N(Cc2ccc(Cl)cc2)c2ccc(Cl)c(Cl)c2)cc1 | > 1000 |  |
| CCCc1ccc(S(=O)(=O)N(C)c2ccc(Cl)c(Cl)c2)cc1 | > 1000 |  |
| COC(=O)CCC(=O)Nc1c(Cl)cccc1Cl | 1000 (≈ 3620 µM) |  |
| COC(=O)CCCCC(=O)Nc1ccc(Cl)c([N+](=O)[O-])c1 | 100 (≈ 318 µM) |  |
| CCc1ccc(S(=O)(=O)Nc2ccc(Cl)c(Cl)c2)cc1 | 10 (≈ 30.3 µM) |  |
| O=C(O)CCC(=O)Nc1c(Cl)cccc1Cl | > 1000 |  |
| O=C(O)CCCCCCC(=O)Nc1ccc(Cl)c([N+](=O)[O-])c1 | 100 (≈ 304 µM) |  |
| CCCCCCCCCCCC(=O)Nc1cc(Cl)cc(Cl)c1 | 10 (≈ 29 µM) |  |

Second part, led by results:

| MIC (Staphylococcus aureus [1]) [µg/mL] | Compound | also measured |
| --- | --- | --- |
| 10 (≈ 32.4 µM) | CC(CC(=O)Nc1ccc(Cl)c(Cl)c1)c1ccccc1 (stereo not given) |  |
| 10 (≈ 33.7 µM) | C=C(CCCCC)C(=O)Nc1ccc(Cl)c([N+](=O)[O-])c1 |  |
| > 1000 | C=C(CCCCCCCCCC)C(=O)Nc1cc(Cl)cc(Cl)c1 |  |
| > 1000 | C=C(CCCCCCCCCC)C(=O)Nc1ccc(Cl)c(Cl)c1 |  |
| > 1000 | COC(=O)CCCCCCCCC(=O)Nc1ccc(Cl)c(Cl)c1 |  |
| 1 (≈ 3.23 µM) | C=C(CCCCCCCC)C(=O)Nc1cc(Cl)ccc1O |  |
| 1000 (≈ 3820 µM) | O=C(O)CCC(=O)Nc1ccc(Cl)c(Cl)c1 |  |
| 100 (≈ 394 µM) | C=C(CCCC)C(=O)Nc1cc(Cl)ccc1O |  |
| 10 (≈ 35.9 µM) | C=C(CCCCC)C(=O)Nc1cc([N+](=O)[O-])ccc1O |  |
| 10 (≈ 36.7 µM) | C=C(CCCC)C(=O)Nc1cc(Cl)cc(Cl)c1 |  |
| 10 (≈ 36.7 µM) | C=C(CCCC)C(=O)Nc1ccc(Cl)c(Cl)c1 |  |
| 1 (≈ 3.31 µM) | CCCCCCCCC(=O)Nc1ccc(Cl)c(Cl)c1 |  |
| 10 (≈ 31.6 µM) | CCCCCCCCCC(=O)Nc1ccc(Cl)c(Cl)c1 |  |
| 10 (≈ 38.4 µM) | CCCCCC(=O)Nc1ccc(Cl)c(Cl)c1 |  |
| 10 (≈ 30.5 µM) | C=C(CCCCCCCC)C(=O)Nc1cc(Cl)cc(Cl)c1 |  |
| 10 (≈ 32.4 µM) | CCC(C(=O)Nc1ccc(Cl)c(Cl)c1)c1ccccc1 (stereo not given) |  |
| > 1000 | O=C(Cc1ccccc1)Nc1ccc(Cl)c(Cl)c1 |  |
| > 1000 | O=C(Nc1ccc(Cl)c(Cl)c1)c1ccc(Cl)c(Cl)c1 |  |
| 1 (≈ 3.01 µM) | O=C(O)CCCCCCCC(=O)Nc1ccc(Cl)c(Cl)c1 |  |
| 1 (≈ 3.08 µM) | C=C(CCCCCCC)C(=O)Nc1ccc(Cl)c([N+](=O)[O-])c1 |  |
| 1 (≈ 3.18 µM) | C=C(CCCCCCC)C(=O)Nc1ccc(Cl)c(Cl)c1 |  |
| 10 (≈ 36.5 µM) | CCCCCCC(=O)Nc1ccc(Cl)c(Cl)c1 |  |
| 1 (≈ 2.96 µM) | C=C(CCCCCCCCCC)C(=O)Nc1cc(Cl)ccc1O |  |
| 10 (≈ 38.4 µM) | CCCCCC(=O)Nc1cc(Cl)cc(Cl)c1 |  |
| 10 (≈ 31.8 µM) | C=C(CCCCCCC)C(=O)Nc1cc(Cl)cc(Cl)c1 |  |
| > 1000 | CCc1ccc(C(=O)Nc2ccc(Cl)c(Cl)c2)cc1 |  |
